Assay results reported in ChEMBL document CHEMBL1153877, “Lowering of 5-nitroimidazole's mutagenicity: towards optimal antiparasitic pharmacophore” (Eur J Med Chem, 2009).

How the values were obtained:
[1] = tested on: Salmonella typhimurium; test: Induction of mutagenicity in Salmonella Typhimurium YG1042 assessed as number of revertant per nmol after 48 hrs relative to metranidazole; assay type: toxicity, organism-based; conditions: salmonella enterica subsp. enterica serovar typhimurium
[2] = tested on: Salmonella typhimurium; test: Induction of mutagenicity in Salmonella Typhimurium TA100 assessed as number of revertant per nmol after 48 hrs relative to metranidazole; assay type: toxicity, organism-based; conditions: salmonella enterica subsp. enterica serovar typhimurium
[3] = tested on: Salmonella typhimurium; test: Induction of mutagenicity in Salmonella Typhimurium TA100 assessed as number of revertant per ug after 48 hrs; assay type: toxicity, organism-based; conditions: salmonella enterica subsp. enterica serovar typhimurium
Summary of the method: (§1)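 TA100 grown overnight in Nutrient Broth No. 2 with ampicillin. Bacteria preincubated 60 min at 37 °C with shaking with compound in DMSO and 0.1 mL PBS (0.15 M, pH 7.4). Top agar containing histidine/biotin added, then plated on Vogel-Bonner agar. Revertants counted after 48 h. Four consecutive doses in triplicate plates; solvent control in quadruplicate. Mutagenic power given as revertants per amount of compound.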

[4] = tested on: Salmonella typhimurium; test: Induction of mutagenicity in Salmonella Typhimurium TA100 assessed as number of revertant per nmol after 48 hrs; assay type: toxicity, organism-based; conditions: salmonella enterica subsp. enterica serovar typhimurium; summary of the method: as §1
[5] = tested on: Salmonella typhimurium; test: Induction of mutagenicity in Salmonella Typhimurium YG1042 assessed as number of revertant per ug after 48 hrs; assay type: toxicity, organism-based; conditions: salmonella enterica subsp. enterica serovar typhimurium
Summary of the method: (§2)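 YG1042, a TA100 derivative, grown overnight in Nutrient Broth No. 2 with ampicillin and kanamycin. Bacteria preincubated 60 min at 37 °C with shaking with compound in DMSO and 0.1 mL PBS (0.15 M, pH 7.4). Top agar containing histidine/biotin added, then plated on Vogel-Bonner agar. Revertants counted after 48 h. Four doses in triplicate plates; solvent control in quadruplicate. Mutagenic power given as revertants per amount of compound.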

[6] = tested on: Salmonella typhimurium; test: Induction of mutagenicity in Salmonella Typhimurium YG1042 assessed as number of revertant per nmol after 48 hrs; assay type: toxicity, organism-based; conditions: salmonella enterica subsp. enterica serovar typhimurium; summary of the method: as §2
[7] = Specificity index, ratio of IC50 for human THP1 cells to IC50 for Trichomonas vaginalis TVR87; design: species or system THP-1
Summary of the method: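 Specificity index = IC50 against THP1 cells (72 h, propidium iodide flow cytometry) divided by IC50 against T. vaginalis (48 h, trypan blue).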

[8] = tested on: THP-1; test: Cytotoxicity against human THP1 cells after 72 hrs by propidium iodide-based flow cytometry; assay type: cell-based; conditions: THP-1, 72 h
Summary of the method: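 THP1 monocytes kept in RPMI with 10% foetal calf serum, 25 mM HEPES, 25 mM NaHCO₃ and 1% L-glutamine/penicillin-streptomycin at 37 °C, 6% CO₂. Cells at 10⁵ cells/mL exposed for 72 h to various concentrations from DMSO stocks. Drug-free and 0.5% DMSO final controls run alongside. Living cells counted by propidium iodide flow cytometry.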

[9] = tested on: Salmonella typhimurium; test: Ratio of number of revertant per nmol of drug for Salmonella Typhimurium YG1042 to number of revertant per nmol of drug for Salmonella Typhimurium TA100; assay type: toxicity, organism-based; conditions: salmonella enterica subsp. enterica serovar typhimurium
[10] = tested on: Trichomonas vaginalis; test: Antitrichomonas activity against Trichomonas vaginalis TVR87 after 48 hrs by trypan blue staining; assay type: functional, organism-based; conditions: TVR87, 48 h
Summary of the method: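 T. vaginalis TVR87 trophozoites grown in TM 161 medium with 10% heat-inactivated horse serum, used one day after subculture in log phase. Assay at 5 × 10³ trophozoites/mL, triplicate cultures, incubated anaerobically at 37 °C for 48 h with a range of compound concentrations from DMSO stocks. DMSO 0.1% final served as negative control. Viable cells counted by trypan blue.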

SMILES	Activity [1]	Activity [2]	Activity [3]	Activity [4]	Activity [5]	Activity [6]	Ratio IC50 [7]	IC50 [8] [µM]	Ratio [9]	IC50 [10] [µM]
Cc1nc(CS(=O)(=O)c2ccccc2)c([N+](=O)[O-])n1C	0.26	0.99	27.91	8.24	74.18	21.91	>3525	> 846	2.7	0.24
Cc1nc(CS(=O)(=O)c2ccc(F)cc2)c([N+](=O)[O-])n1CCO	0.04	0.08	1.91	0.66	10.09	3.46	>416	> 728	5.3	1.75
Cc1nc(CS(=O)(=O)c2ccc(Br)cc2)c([N+](=O)[O-])n1CCO	0.04	0.13	2.73	1.1	9.123	3.73	75	124	3.4	1.64
Cc1ncc([N+](=O)[O-])n1CC(C)O (stereo not drawn) [SECNIDAZOLE]	0.28	0.57	25.74	4.77	128.44	23.78	>1666	> 1350	5	0.81
Cc1nc(CS(=O)(=O)c2ccc(F)cc2)c([N+](=O)[O-])n1C	0.09	0.18	4.72	1.48	24.26	7.6	>312	> 797	5.1	2.55
Cc1nc(CS(=O)(=O)c2ccc(Br)cc2)c([N+](=O)[O-])n1C	0.15	0.79	17.61	6.59	32.91	12.32	493	326	1.9	0.66
Cc1ccc(S(=O)(=O)Cc2ncn(C)c2[N+](=O)[O-])cc1	0.65	2.46	69.71	20.59	185.37	54.74	>5458	> 846	2.7	0.155
Cc1nc(CS(=O)(=O)c2ccc(F)cc2)c([N+](=O)[O-])n1CC(C)O (stereo not drawn)	–	–	–	–	–	–	>293	> 699	–	2.38
Cc1nc(CS(=O)(=O)c2ccc(Br)cc2)c([N+](=O)[O-])n1CC(C)O (stereo not drawn)	0.02	0.17	3.36	1.41	3.08	1.29	301	126	0.9	0.418
Cc1nc(CS(=O)(=O)c2ccc(Cl)cc2)c([N+](=O)[O-])n1CCO	0.06	0.27	6.22	2.24	14.73	5.3	13136	578	2.4	0.044
Cc1ccc(S(=O)(=O)Cc2nc(C)n(CCO)c2[N+](=O)[O-])cc1	0.02	0.19	4.62	1.57	6.14	2.08	880	59	1.3	0.067
Cn1cnc(CS(=O)(=O)c2ccccc2)c1[N+](=O)[O-]	0.59	1.71	50.91	14.32	176.64	49.69	>4460	> 888	3.5	0.199
